Experimental data collected from several papers.
Values after ≈ are worked out from the molar mass of the structure shown.

C/C(=N\c1nc(N)nc(/N=C(\C)c2c(O)c3ccccc3oc2=O)n1)c1c(O)c2ccccc2oc1=O  MIC (Penicillium verrucosum; microbial growth, broth dilution; 48 h): 7.81 µg/mL
CC(=O)NC[C@H]1CN(c2ccc(N3CCOCC3)c(F)c2)C(=O)O1  MIC90 (Enterococcus faecium; microbial growth; clinical isolate): 2 µg/mL (≈ 5.93 µM)
OC(Cn1cncn1)(Cn1cncn1)c1ccc(F)cc1F  MIC (Candida albicans; microbial growth, broth dilution; 14936; 48 h): 4 µM
CN1CCN(c2cccc(-c3ccc4ncnc(Nc5ncco5)c4c3)c2)CC1  GI50 (Trypanosoma brucei; parasite growth, SYBR Green; 48 h): 1700 nM
Cc1c2c(nn1C)CSCc1cc(n(C)n1)CSc1cc(c3ccccc3c1)OCCCc1c(C(=O)O)n(C)c3c-2c(Cl)ccc13  MIC50 (Enterococcus faecium; microbial growth, broth dilution; clinical isolate): 12.5 µM (≈ 8.4 µg/mL)
Clc1cccc(Nc2ncnc3ccc(-c4cccc(N5CCOCC5)c4)cc23)c1  GI50 (Trypanosoma brucei; parasite growth, SYBR Green; 48 h): 380 nM
O=c1[nH]c(CCl)nc2scc(-c3ccc(F)cc3)c12  EC50 (Trypanosoma brucei; parasite growth, ATP luminescence; 24 h): 1300 nM
c1coc(Nc2ncnc3ccc(-c4cncc(N5CCOCC5)n4)cc23)n1  GI50 (Trypanosoma brucei; parasite growth, SYBR Green; 48 h): 25000 nM
C/C(=N\C(=O)/N=C(\C)c1c(O)c2ccccc2oc1=O)c1c(O)c2ccccc2oc1=O  MIC (Penicillium verrucosum; microbial growth, broth dilution; 48 h): 62.5 µg/mL
FC(F)(F)c1cc(Nc2ncnc3ccc(-c4cccc(N5CCOCC5)c4)cc23)ccc1Cl  GI50 (Trypanosoma brucei; parasite growth, SYBR Green; GAMBIENSE): 250 nM
CC(=O)N1CCN(c2ccc(OCC3COC(Cn4ccnc4)(c4ccc(Cl)cc4Cl)O3)cc2)CC1 (stereo not drawn)  MIC (Penicillium verrucosum; microbial growth, broth dilution; 48 h): 3.9 µg/mL
O=c1[nH]c(CCl)nc2scc(-c3ccccc3)c12  EC50 (Trypanosoma brucei; parasite growth, ATP luminescence; 48 h): 1400 nM
C=C[C@]1(C)C[C@@H](OC(=O)CS[C@@H]2C[C@H]3CC[C@@H](C2)N3C)[C@]2(C)[C@H](C)CC[C@]3(CCC(=O)[C@H]32)[C@@H](C)[C@@H]1O  MIC90 (Enterococcus faecium; microbial growth; clinical isolate): 128 µg/mL (≈ 247 µM)
CCOC(=O)c1cnc2c([N+](=O)[O-])cc(C(F)(F)F)cc2c1NCCc1ccccc1  EC50 (Trypanosoma brucei; parasite growth, resazurin; 72 h): > 10000 nM
C[C@@H]1[C@H](O)[C@@H](C)/C=C/C=C/C=C/C=C/C=C/C=C/C=C/[C@H](O[C@@H]2O[C@H](C)[C@@H](O)[C@H](N)[C@@H]2O)C[C@@H]2O[C@](O)(C[C@@H](O)C[C@@H](O)[C@H](O)CC[C@@H](O)C[C@@H](O)CC(=O)O[C@H]1C)C[C@H](O)[C@H]2C(=O)O  MIC (Candida albicans; microbial growth, broth dilution; 56452; 48 h): < 0.25 µM
c1cc(-c2ccc3ncnc(NC4CCOCC4)c3c2)cc(N2CCOCC2)c1  GI50 (Trypanosoma brucei; parasite growth, SYBR Green; 48 h): 3000 nM
O=c1[nH]c(CCl)nc2scc(-c3ccc(C(F)(F)F)cc3)c12  EC50 (Trypanosoma brucei; parasite growth, ATP luminescence; 48 h): 2500 nM
CCOC(=O)c1cnc2c([N+](=O)[O-])cc(C(F)(F)F)cc2c1NCCCN1CCOCC1  EC50 (Trypanosoma brucei; parasite growth, resazurin; 72 h): > 10000 nM
